# Screening data from PubChem.
# GSIS activator: GLuc luminescence reporter in INS-1E cells, primary screen for activators of glucose-dependent secretion of insulin; INS-1E GLuc reporter insulin secretion, 2-3 h; activation, % at 16.6 µM; 0.61% of 370,000 active; AID 743287, 2014;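 active = lowest replicate activation of at least 40%, so every replicate reaches that level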;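 note: 0% = median of neutral control wells and 100% = median of IBMX positive control wells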
# HIV Env fusion: inhibitors of HIV-1 Env-driven cell-cell fusion, primary screen, HeLa-JRFL effector, CEM21 target cells, luciferase; inhibition, % at 12.3 µM; AID 651610, 2012; 1.1% of 360,000 active;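 active = mean replicate inhibition score of at least 50 and every replicate individually at or above 50; inconclusive = only one of the two criteria met; inactive = mean below 50 and not all replicates reaching 50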;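 note: 0% = plate neutral controls and 100% = maraviroc near 300 nM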
# FN deposit inh: inhibitors of fibronectin matrix deposition, primary screen, AH1F cells, Alexa488-fibronectin fluorescence, plate reader | 0.086% of 350,000 active | AID 743247, 2014 | AH1F fibroblasts, overnight | inhibition, % at 12.6 µM;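 active = mean inhibition across replicates of 30% or more, regardless of how many single replicates reach that level; inconclusive = mean under 30% yet at least half of replicates reach 30%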;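 note: positive control wells lacked labelled fibronectin entirely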
#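 Measured by – fluorescence 485/525 nm · System – AH1F fibroblast monolayer, labelled fibronectin deposition · Amount – 10000 cells per well · Buffer or medium – serum-reduced DMEM (2% serum) · Doses – single dose, pinned · Also added – fluorescent fibronectin at 24 nM final · Schedule – 1 h cell attachment, overnight exposure to compound and label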
# PDI inh: inhibitors of human PDI, primary screen, biochemical, turbidity, single point, plate reader; Protein disulfide-isomerase (Homo sapiens), P07237; PDI insulin aggregation turbidity, A650, 90 min; inhibition, % at 10 µM; 0.052% of 350,000 active; AID 588391, 2011;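 active = mean inhibition across replicates of 30% or more, whatever share of single replicates reach that level; inconclusive = mean inhibition below 30% while every single replicate reaches 30%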
# Target sequence (P07237 whole entry, looked up): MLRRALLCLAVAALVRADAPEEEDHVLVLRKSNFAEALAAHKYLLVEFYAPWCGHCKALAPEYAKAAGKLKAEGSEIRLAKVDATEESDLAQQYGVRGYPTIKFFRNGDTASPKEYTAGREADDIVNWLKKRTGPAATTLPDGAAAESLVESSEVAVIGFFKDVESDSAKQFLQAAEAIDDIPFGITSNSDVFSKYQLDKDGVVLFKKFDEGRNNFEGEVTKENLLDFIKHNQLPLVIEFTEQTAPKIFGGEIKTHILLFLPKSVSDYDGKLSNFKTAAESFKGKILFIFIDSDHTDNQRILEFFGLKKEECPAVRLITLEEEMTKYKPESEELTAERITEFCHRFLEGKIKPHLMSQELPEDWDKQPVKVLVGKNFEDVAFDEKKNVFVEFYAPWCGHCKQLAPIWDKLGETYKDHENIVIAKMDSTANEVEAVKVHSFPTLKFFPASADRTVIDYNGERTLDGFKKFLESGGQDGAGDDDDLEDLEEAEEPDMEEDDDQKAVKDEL
# ERp5 inh: inhibitors of ERp5-driven insulin aggregation, primary screen, biochemical, turbidity, absorbance 650 nm, single point; 90 min; inhibition, % at 9.99 µM; 0.05% of 350,000 active; AID 651711, 2012;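 active = mean replicate inhibition above about 25%, with every replicate also reaching it, limit read from the data, passing the limit was not always enough; inconclusive = only one of those two criteria met; inactive = neither criterion met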
# An asterisk follows results filed as active; i = inactive; u = inconclusive; x = no result given; + = active, no number; ! = repeats disagree; [ ] = remark or other dose. Only some compounds are listed: those with a hit (about 1.4% of all), similar ones and a draw of the others.
SMILES,GSIS activator,HIV Env fusion,FN deposit inh,PDI inh,ERp5 inh
C=CCn1c(SCC(=O)NCc2ccco2)nc2sc3c(c2c1=O)CCC3,x,65.1*,4.3,3.1,x
COCC(=O)N(C)C[C@@H]1Oc2cc(-c3ccc(C)cc3)ccc2S(=O)(=O)N([C@@H](C)CO)C[C@H]1C,-7.5,-2.1[16.7 µM],-13.2,x,1.8
COc1ccc2c3c(n(C)c2c1)[C@@H](CO)N(C(=O)Nc1ccc(F)cc1)CC31CCN(C(=O)c2ccccc2F)CC1,-5.1,x,x,x,5.7
COc1ccc(S(=O)(=O)NNC(=O)C2Cc3c(ccc4ccccc34)O2)cc1 (stereo not given),-23.9,84.7*,x,0.6,x
Nc1nonc1C(=O)NCCNCc1c(OCc2ccccc2F)ccc2ccccc12,-20.8,103.1*,x,-1.1,x
O=C(C[C@@H]1C=C[C@@H](NC(=O)Nc2ccc3c(c2)OCO3)[C@H](CO)O1)NCc1ccc(F)cc1,-10.8,59.2*[16.7 µM],x,x,1.1
Cc1ccc(N2C(=O)CC(c3ccsc3)C3=C2CC(C)(C)CC3=O)cc1 (stereo not given),x,107.5*,-1.1,-5.3,x
CC(=O)C1=C(C)N(Cc2ccc(Cl)cc2)C(=S)NC1c1cccc(Br)c1 (stereo not given),-5.0,70.4*,-12.7,x,0.1
N#C/C(=C\c1ccccc1OCc1ccc(C(=O)O)cc1)C(=O)Nc1ccc(O)cc1,4.0,2.1,-1.5,50.9*,-0.6
C[C@@H]1CN([C@H](C)CO)C(=O)c2cccc(NC(=O)c3cnccn3)c2O[C@H]1CN(C)Cc1ccccc1,-5.2,64.2*[16.7 µM],x,x,-2.6
Cc1ccc(Nc2cc(C)nc(NCc3ccccc3)n2)cc1,-14.4,151.4*,10.3,-4.3,-1.1
O=C(Nc1cccc(-c2ccc(N3CCCCC3)nn2)c1)C(F)(F)F,14.3,68.5*,8.5,-5.2,5.4
CC(C)NC(=O)NCC[C@@H]1CC[C@H](NC(=O)CCN2CCCCC2)[C@@H](CO)O1,-2.9,x,7.2,x,-2.9
COc1ccc(-c2cn(CC[C@H]3CC[C@@H](NC(=O)NC(C)C)[C@@H](CO)O3)nn2)cc1,-9.3,14.7[16.7 µM],1.3,x,-6.4
Cc1noc(C)c1NC(=O)N(C)C[C@H]1Oc2ccc(NC(=O)C3CCCCC3)cc2C(=O)N([C@@H](C)CO)C[C@H]1C,1.7,-10.5[16.7 µM],x,x,2.2
CCCCCCCCN1C(=O)[C@@H](CC(=O)N2CCN(C(=O)c3ccco3)CC2)C[C@@]2(C(=O)OC)C1=C[C@H](C1CCCC1)O[C@@H]2C,54.1*,10.2,12.9,x,1.8
CCOC(=O)c1c(NC(=O)C(C)N2CCN(C(=O)c3ccco3)CC2)sc2c1CCCC2 (stereo not given),x,56.2*,-12.5,10.6,x
Cc1ccc(S(=O)(=O)N(CC(=O)Nc2cccc(C)c2C)C(=O)N2CCN(C)CC2)cc1,13.1,-38.0,2.2,-5.9,4.0
C[C@H](NC(=O)c1ncn2c1c(=O)[nH]c1ccccc12)c1ccccc1,10.1,10.7,-0.7,-12.7,-2.4
C[C@@H]1CN([C@H](C)CO)C(=O)c2cc(NC(=O)Nc3ccc4c(c3)OCO4)ccc2O[C@@H](C)CCCCO[C@H]1CN(C)S(=O)(=O)c1ccccc1,-6.4,1.9[16.7 µM],1.4,x,-4.4
O=c1[nH]c(=O)n(Cc2ccco2)c2c1C(C(F)(F)F)(C(F)(F)F)N=C(CCC1CCCCC1)N2,x,u,-14.8,2.7,x
COc1ccc(CNCCNC(=O)c2nonc2N)cc1OC,3.4,-50.9,x,2.3,5.9
Cc1ccc(S(=O)(=O)N(C)C[C@H]2Oc3c(NC(=O)c4ccncc4)cccc3C(=O)N([C@H](C)CO)C[C@H]2C)cc1,6.0,-10.0[16.7 µM],x,x,19.9
CCn1c(C(=O)N2CCCC(C(=O)NCCCc3ccccc3)C2)cc2sccc21 (stereo not given),x,65.6*,-1.6,11.8,x
COc1cccc(Nc2nc(C(N)CCc3ccccc3)cs2)n1 (stereo not given),-4.9,70.3*,-5.9,1.6,3.0
SMILES,GSIS activator,HIV Env fusion,FN deposit inh,PDI inh,ERp5 inh
COc1cccc(-c2ccc(SCC(=O)NC3CCCCC3)nn2)c1,0.5,2.0,-2.5,16.1,8.0
COc1ccc([Si](C)(C)[C@@H]2[C@@H](CCO)O[C@]3(C(=O)N(Cc4ccccc4)c4ccc(N5C(=O)c6cccc7cccc5c67)cc43)[C@H]2C)cc1,x,64.1*[16.7 µM],x,x,9.6
Nc1ncnc(N2CCc3ccccc32)c1[N+](=O)[O-],10.2,66.8*,1.7,-1.8,1.0
COc1ccc(S(=O)(=O)Nc2ccc3c(c2)CC(=O)N([C@H](C)CO)C[C@@H](C)[C@@H](CN(C)C(=O)NC(C)C)O3)cc1,9.5,-8.2[16.7 µM],0.0,x,4.2
CCOC(=O)C1=C[C@@H](C2CCCC2)N(S(=O)(=O)c2ccc([N+](=O)[O-])cc2)[C@H]1c1ccccc1,1.4,55.4*,-14.6,x,-3.2
Cc1nc(CN2CCN(S(=O)(=O)c3c(Cl)cc(Br)cc3Cl)CC2)cs1,68.5*,-41.9,x,0.7,12.1
Cc1cc(C)c(S(=O)(=O)/N=C2\C=C(Nc3ccc(C(=O)O)cc3)C(=O)c3ccccc32)c(C)c1,6.2,72.8*,2.2,-4.3,2.5
O=C(CCN1CCOCC1)c1ccc2c(c1)OCCO2,47.6*,x,x,2.4,x
Nc1nc(Cl)cc(NCCc2ccccc2)n1,14.3,-4.9,x,x,1.9
CC(C)(C)NC(=O)C(c1ccccc1)N(C(=O)C1CSC(=O)C1)c1ccccc1 (stereo not given),x,64.7*,5.6,7.3,x
Cc1ccc(S(=O)(=O)Nc2ccc3c(c2)C(=O)N([C@@H](C)CO)C[C@H](C)[C@@H](CN(C)C(=O)CCC(F)(F)F)OCCCC[C@@H](C)O3)cc1,-22.1,-64.3[16.7 µM],-0.1,x,5.0
Cc1cccc(NC(=O)CSCC(=O)Nc2cc(Cl)ccc2N2CCOCC2)c1,-12.2,71.8*,x,0.4,-1.1
NC1=NC[C@H](CC2CCCCC2)N1CCc1cc(C(F)(F)F)cc(C(F)(F)F)c1,+,-1.6,-7.5,-0.1,5.1
CO[C@@H]1CN(C)C(=O)c2cc(NC(C)=O)ccc2OC[C@@H](C)N(Cc2cncnc2)C[C@@H]1C,12.7,-10.1[16.7 µM],-0.4,x,-0.9
C[C@H]1CN([C@@H](C)CO)C(=O)c2cccc(NC(=O)C3CC3)c2O[C@@H]1CN(C)Cc1ccccc1,3.7,x,x,x,0.5
COc1ccc(NC(=O)N(C)C[C@H]2Oc3ccc(NC(=O)Nc4ccccc4)cc3CC(=O)N([C@@H](C)CO)C[C@@H]2C)cc1,1.9,3.1[16.7 µM],0.9,x,0.1
C[C@@H]1CN([C@H](C)CO)C(=O)c2cc(C3=CCCC3)cnc2O[C@H]1CN(C)C(=O)c1ccncc1,5.6,11.3[16.7 µM],-4.8,x,1.0
